Key:
Type in all cases: cell-based
[1] = system: Kir1.1; experiment: Whole-cell patch clamp, Kir1.1; details: 20 μM, n = 5
[2] = biological target: T1, Kir3.1/3.2 (GIRK) (Homo sapiens, UniProt P48051+P48549); experiment: Whole-cell patch clamp, Kir3.1/3.2 in transfected HEK-293 cells
T1 sequence (P48549 1-501): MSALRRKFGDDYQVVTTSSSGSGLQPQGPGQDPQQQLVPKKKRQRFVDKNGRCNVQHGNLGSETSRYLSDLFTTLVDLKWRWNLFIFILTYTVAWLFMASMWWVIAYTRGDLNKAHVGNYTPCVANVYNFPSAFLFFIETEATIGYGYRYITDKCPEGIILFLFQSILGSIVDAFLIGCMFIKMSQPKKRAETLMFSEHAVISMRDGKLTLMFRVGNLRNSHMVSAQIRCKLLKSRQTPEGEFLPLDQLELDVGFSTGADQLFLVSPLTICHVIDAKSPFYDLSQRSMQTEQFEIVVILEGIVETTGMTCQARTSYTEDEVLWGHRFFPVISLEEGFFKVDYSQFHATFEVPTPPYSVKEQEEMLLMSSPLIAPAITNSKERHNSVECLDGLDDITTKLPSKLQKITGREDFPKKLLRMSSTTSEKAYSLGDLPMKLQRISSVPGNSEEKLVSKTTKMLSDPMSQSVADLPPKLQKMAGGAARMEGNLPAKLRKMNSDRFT
T1 sequence (P48051 1-423): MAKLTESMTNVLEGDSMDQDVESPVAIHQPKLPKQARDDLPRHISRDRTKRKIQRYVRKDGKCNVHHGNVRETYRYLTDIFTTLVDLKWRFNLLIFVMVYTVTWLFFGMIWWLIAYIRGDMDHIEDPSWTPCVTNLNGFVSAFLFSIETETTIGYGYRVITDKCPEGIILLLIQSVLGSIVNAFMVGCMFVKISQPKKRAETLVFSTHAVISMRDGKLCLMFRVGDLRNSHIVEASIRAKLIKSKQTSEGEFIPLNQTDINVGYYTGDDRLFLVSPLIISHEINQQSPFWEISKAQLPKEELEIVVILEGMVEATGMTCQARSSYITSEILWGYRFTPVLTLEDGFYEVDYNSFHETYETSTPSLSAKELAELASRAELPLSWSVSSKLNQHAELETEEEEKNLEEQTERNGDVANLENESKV
Method in brief: (§1)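 HEK-293 cells were transiently co-transfected with channel plus an EGFP marker (Lipofectamine). Pipette: 135 mM KCl, 2 mM MgCl2, 1 mM EGTA, 10 mM HEPES, 2 mM Na2ATP, pH 7.3. Bath: 135 mM NaCl, 5 mM KCl, pH 7.4; some runs used 50 mM KCl. Held at −75 mV and ramped −120 to 120 mV every 5 s, at 20–23°C. Test compound was bath-applied for 2–10 min, then 2 mM BaCl2. CRC n = 4–7. τ taken from the time course.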

[3] = biological target: T1, Kir3.1/3.2 (GIRK); experiment: Tl+ flux assay, mGluR8-activated GIRK in HEK-293 cells; details: from Tl+ flux IC50 values
Method in brief: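 mGluR8/GIRK/HEK monoclonal cells stably expressing Kir3.1/3.2, M4 receptor and rat mGlu8a, loaded with FluoZin-2. Test compound pre-incubated 20 min (1:3 serial dilutions from 10 mM DMSO stock). Tl+ buffer (12 mM Tl2SO4, pH 7.3) added with glutamate at EC80, set daily from an 11-point curve. Imaged at 1 Hz (ex 470, em 540 nm), 20–23°C. Slope taken 5–15 s post-addition, vehicle-corrected. CRC n = 3. Selectivity taken from the Tl+ flux IC50 values for GIRK and Kir1.1-S44D.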

[4] = biological target: T2, wild type Kir7.1 (Homo sapiens, UniProt O60928); experiment: Whole-cell patch clamp, wild type Kir7.1 in transfected HEK-293 cells
T2 sequence (O60928 1-360): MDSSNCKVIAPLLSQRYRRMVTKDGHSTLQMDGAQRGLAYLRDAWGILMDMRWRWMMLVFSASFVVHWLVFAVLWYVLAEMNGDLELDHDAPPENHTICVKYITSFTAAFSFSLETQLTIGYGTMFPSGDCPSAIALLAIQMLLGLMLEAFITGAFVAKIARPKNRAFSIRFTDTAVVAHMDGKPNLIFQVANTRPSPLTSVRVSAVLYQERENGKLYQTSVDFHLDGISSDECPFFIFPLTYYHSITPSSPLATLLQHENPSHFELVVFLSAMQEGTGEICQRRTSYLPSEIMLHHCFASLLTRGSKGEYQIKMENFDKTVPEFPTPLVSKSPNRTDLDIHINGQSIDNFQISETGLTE
Method in brief: as §1

[5] = biological target: T3, Kir3.1/3.4 (Homo sapiens, UniProt P48544+P48549); experiment: Two-electrode voltage clamp in Xenopus oocytes, Kir3.1/3.4; details: TEVC oocytes, 25 μM, mean ± SEM, n = 6
T3 sequence (P48549 1-501): T1 sequence (P48549 1-501)
T3 sequence (P48544 1-419): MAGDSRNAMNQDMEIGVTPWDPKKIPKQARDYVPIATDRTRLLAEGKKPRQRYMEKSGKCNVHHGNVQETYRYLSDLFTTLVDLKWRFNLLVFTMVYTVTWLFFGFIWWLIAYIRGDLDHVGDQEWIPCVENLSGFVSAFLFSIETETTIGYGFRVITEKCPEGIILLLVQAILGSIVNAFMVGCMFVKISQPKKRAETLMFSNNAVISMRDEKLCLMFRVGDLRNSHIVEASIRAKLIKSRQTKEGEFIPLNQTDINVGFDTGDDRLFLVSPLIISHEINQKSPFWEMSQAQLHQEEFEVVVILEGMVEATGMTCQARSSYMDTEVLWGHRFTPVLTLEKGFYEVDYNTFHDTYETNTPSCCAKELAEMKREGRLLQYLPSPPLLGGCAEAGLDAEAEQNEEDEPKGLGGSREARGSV
Method in brief: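 Xenopus oocytes were injected with Kir3.1/3.2 or Kir3.1/3.4 cRNA and voltage-clamped with two electrodes at 20–23°C, with current at −80 mV followed over time. The bath was switched from K+-free to 90 mM K+ to activate the channel. Test compound in 90K was applied continuously at graded concentrations, then 2 mM Ba2+ was added. A final 0K switch measured leak. Time constant derived (n = 6 at 25 μM). Percent inhibition n = 4–6.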

IC50 [2]: 1300 nM | inhibition of GIRK ([2]; whole-cell patch clamp, HEK-293, 30 μM bath application): near complete inhibition | time constant of inhibition of Kir3.1/3.2 ([2]; whole-cell patch clamp, HEK-293, 30 μM, mean ± SEM, n = 5): 16 ± 1 s | selectivity for GIRK over Kir1.1 [3]: 10 fold | IC50 ([4]; IC50 Kir7.1, whole-cell patch clamp, wild type Kir7.1, HEK-293): ~1000 nM | effect on wild type Kir7.1 activity ([4]; whole-cell patch clamp, 10 μM, n = 4): near complete inhibition | time constant for inhibition of Kir7.1 ([4]; whole-cell patch clamp, 30 μM, mean ± SEM, n = 4): 14 ± 2 s | time constant (τ) for inhibition of Kir3.1/3.4 currents [5]: 27 ± 5 s
Compound: Cc1ccc(OCC(O)Cn2c(=N)n(Cc3ccccc3)c3ccccc32)cc1 (stereo not drawn) [Compound 1, 1-(3-benzyl-2-imino-2,3-dihydro-1H-benzo[d]imidazol-1-yl)-3-(p-tolyloxy)propan-2-ol]
inhibition of Kir1.1 [1]: 49.5 ± 0.03%
